How the values were obtained:
zebrafish HDAC10 = biological target: T1, zebrafish HDAC10 (Danio rerio, UniProt F1QCV2); assay: fixed-point N-acetylputrescine hydrolysis assay; type: biochemical
T1 sequence (F1QCV2 1-675): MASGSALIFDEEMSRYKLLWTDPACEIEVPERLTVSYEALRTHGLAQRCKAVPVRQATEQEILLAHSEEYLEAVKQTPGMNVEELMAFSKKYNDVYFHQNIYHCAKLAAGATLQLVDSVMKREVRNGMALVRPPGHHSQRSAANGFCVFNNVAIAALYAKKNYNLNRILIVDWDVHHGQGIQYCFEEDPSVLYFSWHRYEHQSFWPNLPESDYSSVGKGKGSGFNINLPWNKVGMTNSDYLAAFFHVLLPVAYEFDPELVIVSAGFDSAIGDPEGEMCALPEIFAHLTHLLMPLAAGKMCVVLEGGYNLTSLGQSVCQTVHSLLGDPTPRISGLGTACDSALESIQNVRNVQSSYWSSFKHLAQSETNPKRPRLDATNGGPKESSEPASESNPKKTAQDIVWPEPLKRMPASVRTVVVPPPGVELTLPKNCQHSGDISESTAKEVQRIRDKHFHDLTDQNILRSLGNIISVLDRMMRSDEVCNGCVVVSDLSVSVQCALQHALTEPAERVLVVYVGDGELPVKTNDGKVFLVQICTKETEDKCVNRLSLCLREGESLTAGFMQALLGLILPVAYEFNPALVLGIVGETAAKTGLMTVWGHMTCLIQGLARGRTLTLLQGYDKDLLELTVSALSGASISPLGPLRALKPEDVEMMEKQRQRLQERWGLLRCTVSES
Method in brief: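 N-acetylputrescine 800 μM added; quenched after 45–60 min with sodium bicarbonate plus dansyl chloride, 50 °C 1 h. Dansylated product quantified by LC-MS; IC50 from logistic nonlinear regression.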

[1] = stability in aqueous solution by mass spectrometry; type: physicochemical
[2] = ratio of IC50 values against zebrafish HDAC10

| Structure (SMILES) | IC50 (zebrafish HDAC10) | fold difference in potencies between inhibitors 7 and 6 (zebrafish HDAC10; [2]) | fold greater inhibitory potency than methylketone 2 or methoxymethylketone 3 (zebrafish HDAC10; [2]) | stability in aqueous solution [1] |
| --- | --- | --- | --- | --- |
| CC(=O)SCCCCCNCCCN [compound 7, S-{5-[(3-aminopropyl)amino]pentyl} thioacetate] | 0.03 ± 0.01 µM | 12 fold |  | stable in aqueous solution |
| NCCCNCCCCCC(=O)C(F)(F)F [compound 1, 7-[(3-aminopropyl)amino]-1,1,1-trifluoroheptan-2-one] | 0.08 ± 0.01 µM |  | at least 29 fold |  |
| COCC(=O)CCCCCNCCCN [compound 3, 7-[(3-aminopropyl)amino]-1-methoxyheptan-2-one] | 35 ± 0.1 µM |  |  |  |

More lines, main results first:

| IC50 (zebrafish HDAC10) | fold difference in potencies between inhibitors 7 and 6 (zebrafish HDAC10; [2]) | fold greater inhibitory potency than methylketone 2 or methoxymethylketone 3 (zebrafish HDAC10; [2]) | Structure (SMILES) | stability in aqueous solution [1] |
| --- | --- | --- | --- | --- |
| 400 ± 70 µM |  |  | NCCCNCCCCCB(O)O [compound 4, 5-[(3-aminopropyl)amino]pentylboronic acid] |  |
| 2.3 ± 0.2 µM |  |  | CC(=O)CCCCCNCCCN [compound 2, 7-[(3-aminopropyl)amino]heptan-2-one] |  |
| 0.37 ± 0.02 µM |  |  | NCCCNCCCCCS [compound 6, 5-[(3-aminopropyl)amino]pentane-1-thiol] | susceptible to oxidation and begins to forms a disulfide in aqueous solution |

Source: publication PMC6904438 (Biochemistry, 2019)
